Experimental data taken from the EternaBench riboswitch data.

Tested on: MS2 coat protein
Assay: apparent Kd, MS2 coat protein; higher = weaker binding; RNA-MaP array; FMN 200 µM where present
In short: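 Designs were transcribed by stalled E. coli RNA polymerase on Illumina sequencing-chip clusters. They were titrated with SNAP-549-labelled MS2 coat protein from 0.7 or 1.5 nM, doubling to 3 µM, in 100 mM Tris-HCl pH 7.5, 80 mM KCl, 4 mM MgCl2, BSA, DTT, yeast tRNA and Tween-20, without and then with constant ligand. The apparent Kd is the median of filtered per-cluster fits after normalisation of green signal to red-channel RNA signal and control-cluster median Fmax.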

[1] = designed as: ON switch for flavin mononucleotide, no ligand
[2] = ligand present: flavin mononucleotide, designed as: ON switch for flavin mononucleotide
[3] = designed as: OFF switch for flavin mononucleotide, no ligand
[4] = ligand present: flavin mononucleotide, designed as: OFF switch for flavin mononucleotide

For “UCCAUCGUAUGAGGAUAUGGAACUGAAACAGUUCCAGAAGGCAUGUCAAUAGACAUGAGGAUCACCCAUGUAUUAUCGAUGGAA”, the “apparent Kd” value [1] was 429 nM and the “apparent Kd” value [2] was 42.9 nM.
In the case of “GUUAUUAACAAGAAGGCAUACAUGAGGAUCACCCAUGUUCUACAUGGAUAAUGAGGAUAUUGCUAAUACAUGAGGAUCACCCAU”, the “apparent Kd” value [3] is reported as 48.8 nM and the “apparent Kd” value [4] is reported as 53.8 nM.
With “UCACAGUCAGGAUAUUCUGUGUAGGUUGCGCCUCAAGCACUGAAGAAGGGACAUGAGGAUCACCCAUGUUCCUC” the “apparent Kd” value [3] was 15.5 nM and the “apparent Kd” value [4] was 18.7 nM.
“UAAUUGUGAGGAUAUUCGUAGUACACGGAGACGUGUAUUACGGAGAAGGCACAUGAGGAUCACCCAUGUUCCUU” was tested, and the “apparent Kd” value [3] was 18.2 nM and the “apparent Kd” value [4] was 89.4 nM.
For “GUAGAGUAAGGAUAUGCAGAAUAGGAUAGAAUGGAUAGAAUGCAGAAGGUACAUGAGGAUCACCCAUGUAAUGU”, the “apparent Kd” value [3] was 19.8 nM and the “apparent Kd” value [4] was 21.6 nM.
In the case of “CAUUAUUAUCGAGGAUAUCCUAUUGAAAUUCUGGGAGAAGGCGGACUCAACAUGAGGAUCACCCAUGUGAGACGGAUGCUAGGG”, the “apparent Kd” value [3] is reported as 20.2 nM and the “apparent Kd” value [4] is reported as 15.8 nM.
“UUGGACGUCGUAGGAUAUGUAGGAUAUUCCUACAUGAGGAUCACCCAUGUUGACAUGGCAGAAGGACAGAAGGACGAUGUCCAU” was tested, and the “apparent Kd” value [1] was 938 nM and the “apparent Kd” value [2] was 129 nM.
For “AUAUGAUAGAUAGGAUAUACAGAUAAAUAAUAAGUAGAAGGAUCAAAUGGAAAUUAUACAUGAGGAUCACCCAUGUUUUUGAAU”, the “apparent Kd” value [1] was 29 nM and the “apparent Kd” value [2] was 22.4 nM.
In the case of “CCCGCGAUGUCAGGAUAUAGUCGGAGGUGCAGACUAGAAGGGACAUGAGGAUCACCCAUGUGCGUGAACAUUUGAAACCCGGGU”, the “apparent Kd” value [3] is reported as 40.4 nM and the “apparent Kd” value [4] is reported as 153 nM.
With “UUAUUGUGAGGAUAUCCAAUAUAUGACAUGAGGAUCACCCAUGUUUCCACUCGUACCUCCGGAGAAGGCACUUAUU” the “apparent Kd” value [3] was 32.7 nM and the “apparent Kd” value [4] was 29.4 nM.
In the case of “CGUACACAUGAGGAUCACCCAUGUCAGAUUUGGUCAGGAUAUGGGCGGCAUCCGCUAUUGCCAGAAGGGACUGUUG”, the “apparent Kd” value [1] is reported as 83.1 nM and the “apparent Kd” value [2] is reported as 160 nM.
In the case of “CCUAUACAUGAGGAUCACCCAUGUCAGGAUAUAGAAAGCUACGGAAUAGGACGUAGCACUAGAAGGGACUGGCU”, the “apparent Kd” value [3] is reported as 29.2 nM and the “apparent Kd” value [4] is reported as 43.4 nM.
For “GCUCGGCGUCAGAAGGCAGACGCGAAGCGCGUUUGAGGAUAUGACAUGAGGAUCACCCAUGUAGGUGUGCGAAAUUGUAAUCAC”, the “apparent Kd” value [3] was 301 nM and the “apparent Kd” value [4] was 309 nM.
In the case of “UUCAUGUGAGGAUAUGCGGCGCCAGGCGAGCCUGGCACUGAGCAGAAGGCACAUGAGGAUCACCCAUGUGCUCC”, the “apparent Kd” value [3] is reported as 33.5 nM and the “apparent Kd” value [4] is reported as 73.5 nM.
With “ACUUCACAUGAGGAUCACCCAUGUCAGGCCGGACUAGGAUAUUAUCAUGCAGCGUAACAGUGAGAAGGAGUUGGAU” the “apparent Kd” value [1] was 91.2 nM and the “apparent Kd” value [2] was 89.3 nM.
In the case of “AGUCAUACAGGAUAUACAUGAGGAUCACCCAUGUAAAUCCUACAUGGGUGAUCCUCAUGUAGAAGGGUAUGACA”, the “apparent Kd” value [3] is reported as 11.7 nM and the “apparent Kd” value [4] is reported as 10.4 nM.
With “GGAUAGUGUCGUUAUCCGUAGCGAACAUGAGGAUCACCCAUGUAGGAUAUGUUAUUAAACUAAUAACAGAAGGGCGUGAGUCUC” the “apparent Kd” value [3] was 429 nM and the “apparent Kd” value [4] was 480 nM.
“CAUAUGGGAGGAUAUGCAUAGAUAAAGAAACAUGUUCAACCACAUGAGGAUCACCCAUGUAGAAGGCCCAUAUG” was tested, and the “apparent Kd” value [3] was 29.6 nM and the “apparent Kd” value [4] was 162 nM.
“AAAAAGCGAGGAUAUACAAAAGAGCGAAAGCUCAAAAGGAAACAUGAGGAUCACCCAUGUAGAAGGCGCAAGAA” was tested, and the “apparent Kd” value [3] was 21.7 nM and the “apparent Kd” value [4] was 20.3 nM.
For “GGGCUGUCAGGAUAUGGGCCCGGGCCCGAAAGGGCCCGGGUUUAGAAGGGACAUGAGGAUCACCCAUGUGGCCC”, the “apparent Kd” value [3] was 32.5 nM and the “apparent Kd” value [4] was 37.2 nM.
In the case of “ACGUAAAUUCGAGGAUAUCGGUGAUAUAAUUUACGAGAAGGCGAUAAUUGUGAUAAACUUAUAGACAUGAGGAUCACCCAUGUA”, the “apparent Kd” value [1] is reported as 42.7 nM and the “apparent Kd” value [2] is reported as 37.9 nM.
“AAAACUCACGUAGGAUAUCAUUCCUUAAGGUAGUGAGAAGGACGUGACUACAUGUCCUUGAACAUGAGGAUCACCCAUGUAGGC” was tested, and the “apparent Kd” value [3] was 49.5 nM and the “apparent Kd” value [4] was 55.4 nM.
In the case of “CAAAAGUAUAACAAUUUCGAGGCACAGGAUAUGAGUGUGCACAUGAGGAUCACCCAUGUUAUAACUUAGAAGGGUGACCAUUGC”, the “apparent Kd” value [1] is reported as 265 nM and the “apparent Kd” value [2] is reported as 443 nM.
With “CGGGAGUCAGGAUAUACGAACAUGUCGCCAGAUGUCAAGGUACAUGAGGAUCACCCAUGUAGAAGGGAGGAGAA” the “apparent Kd” value [3] was 91 nM and the “apparent Kd” value [4] was 54.3 nM.
For “ACAUGAGGAUCACCCAUGUGACCACAAUGGCUGAUGUAACAACAGGAUAUUCGUGAAUAUCUAACGAAGAAGGGUUAUGACUGG”, the “apparent Kd” value [3] was 71.4 nM and the “apparent Kd” value [4] was 65.2 nM.
For “UUCUUACAUGAGGAUCACCCAUGUGUUGUCGUGGGAGGAUAUCCUUGUUCGGUGGCGUUGGGAGAAGGCCUAUGUU”, the “apparent Kd” value [1] was 39.3 nM and the “apparent Kd” value [2] was 73.2 nM.
“UUUUUAAAUAUAGGAUAUGGAAACAUGAGGAUCACCCAUGUAUGAUAAGAUAAAUUAUGAUAUAGCCAGAAGGAUAUUAUUUUU” was tested, and the “apparent Kd” value [1] was 32.1 nM and the “apparent Kd” value [2] was 29.7 nM.
“UUUUUUUUUAGAGGAUAUAUUGUGUGUUAUAUAAUAGAAGGCUAAACAUGACAUGACACAUGAGGAUCACCCAUGUAUGUCCAU” was tested, and the “apparent Kd” value [1] was 22.7 nM and the “apparent Kd” value [2] was 18.2 nM.
With “GCCGUAAGUGUGAGGAUAUACCUAUGGAAACAUAGGUAGAAGGCACAUGAGGAUCACCCAUGUUCUUAAUCGGC” the “apparent Kd” value [3] was 134 nM and the “apparent Kd” value [4] was 329 nM.
With “AAAAGACAUGAGGAUCACCCAUGUAAAAACGUGGGAGGAUAUGUAUGGAAACCAGACUGUACAGAAGGCCUUUGUC” the “apparent Kd” value [1] was 138 nM and the “apparent Kd” value [2] was 164 nM.
“GCCCGGGCAAACAUGAGGAUCACCCAUGUGUUAUACUUAAUAUAGGAUAUGUUUAUACUUUUUGGGCAGAAGGAUGGCCCGGGC” was tested, and the “apparent Kd” value [1] was 35.1 nM and the “apparent Kd” value [2] was 32.4 nM.
With “AUCAGCUCAUCAGGAUAUACGUCACUGCGUCAGCAGUGUGGUAAGAUCACAUGAGGAUCACCCAUGUAGAAGGGACGAGCUGAU” the “apparent Kd” value [3] was 13.7 nM and the “apparent Kd” value [4] was 243 nM.
With “GUUUCUAUAAGUUAUAAUUAACAGUCAGAAGGUGAUACUACGACAUGAGGAUCACCCAUGUAAUUCAAGGAUAUGAACUUAAUC” the “apparent Kd” value [1] was 1120 nM and the “apparent Kd” value [2] was 539 nM.
With “UCCUACAUCGGAGGAUAUCAUGUGUAAACAUGAGGAUCACCCAUGUCGUACGAUAGUACGGAGAUUGAGAAGGCCGAUGUAGGU” the “apparent Kd” value [1] was 93.9 nM and the “apparent Kd” value [2] was 17.3 nM.
With “AAUAUUAAGUAGAAGGUAGAUAUUAUUUUAUUCAUGUUUACAUGAGGAUCACCCAUGUAUAAGUCUAAGGAUAUACAUCGAUAG” the “apparent Kd” value [3] was 14.9 nM and the “apparent Kd” value [4] was 9.93 nM.
In the case of “UUUAUAAAUUAGAAGGCGAGAUAAAAUACAAUAGACAUGAGGAUCACCCAUGUGUACCCAUGUUUUGAGGAUAUAGUCAUAUAU”, the “apparent Kd” value [1] is reported as 804 nM and the “apparent Kd” value [2] is reported as 536 nM.
With “GGUGUAGGAGGAUAUACAUGAGGAUCACCCAUGUGGCCACGUUGUAAGAUGACAUUAUGUAGAAGGCUUAGUGG” the “apparent Kd” value [3] was 90.4 nM and the “apparent Kd” value [4] was 89.8 nM.
In the case of “UGAGAUCGGGCAGGAUAUCGACAUGAGGAUCACCCAUGUGGGUUAUACUUCCCGCAUGGCUGUGGCGAGAAGGGCCCGGACCAU”, the “apparent Kd” value [3] is reported as 395 nM and the “apparent Kd” value [4] is reported as 83.1 nM.
For “UAAAAGCUAGGAUAUACAUGAGGAUCACCCAUGUCACGGGUCCACUCAUCCUAUACGUGUAGAAGGAGCGACCC”, the “apparent Kd” value [4] was 19.2 nM.
For “ACGUUUUAUGCAGGAUAUUGACUUAUAUUUAAACAAGAAGGGCAAUACAUGAGGAUCACCCAUGUUAUCAUGGUAUUUAAGUUC”, the “apparent Kd” value [3] was 82.2 nM and the “apparent Kd” value [4] was 53.9 nM.
For “AAUGAGCUAGGAUAUACAUGAGGAUCACCCAUGUAAAAUAGGUCAUGGAGGAACCACUGUAGAAGGAGCAGGGC”, the “apparent Kd” value [3] was 45.4 nM and the “apparent Kd” value [4] was 72.1 nM.
For “GUCAGCUCGUGAGGAUAUACAACACUGCUUCGGCACUGUAUUAAGAUCACAUGAGGAUCACCCAUGUAGAAGGCACGAGCUGAU”, the “apparent Kd” value [3] was 8.62 nM and the “apparent Kd” value [4] was 104 nM.
“CCGGAAACGGGUAGCCUGACAUGAGGAUCACCCAUGUGAACCAAGGAUAUGGAUCCUAAUUGGAUCCAGAAGGUGGAAGGCUAC” was tested, and the “apparent Kd” value [1] was 243 nM and the “apparent Kd” value [2] was 45.3 nM.
“AAGAAGUCAGGAUAUCCUGCUCGUCACUUGCGUGAUGAGUAGGAGAAGGGACAUGAGGAUCACCCAUGUAAAGA” was tested, and the “apparent Kd” value [3] was 54.3 nM and the “apparent Kd” value [4] was 51.5 nM.
With “AAAAAGUCAGGAUAUAGAAAAGGUCACGAAAGUGACAAAGGCUAGAAGGGACAUGAGGAUCACCCAUGUAAAAA” the “apparent Kd” value [3] was 31.9 nM and the “apparent Kd” value [4] was 31.1 nM.
In the case of “AGUCUGAGAGGAUAUACAUGAAAAAAAAAAGUUAGAUCCCUACAUGAGGAUCACCCAUGUAGAAGGCUCUGACA”, the “apparent Kd” value [3] is reported as 19.2 nM and the “apparent Kd” value [4] is reported as 16.7 nM.
For “AGUUGGCGAGGAUAUACAUGAGGAUCACCCAUGUGGUCCUGCGAUGGUGUCGCCCUUUGUAGAAGGCGCGGGUC”, the “apparent Kd” value [3] was 35 nM and the “apparent Kd” value [4] was 28.1 nM.
For “UGAUUUUCUUCUAACUAUCACCACAUGAGGAUCACCCAUGUCAAGGAUAUAGAGCGCGCUGGGUUCUAGAAGGUGGCGUGCCAA”, the “apparent Kd” value [3] was 7.52 nM and the “apparent Kd” value [4] was 6.47 nM.
